Tests used:
Amaranthus retroflexus = assay: Herbicidal activity against Amaranthus retroflexus assessed as growth inhibition at 150 g ai/ha using post-emergence protocol under greenhouse conditions measured 15 days after compound treatment; format: functional; conditions: 360 h, read-out: GI
In short: (§1)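 Post-emergence greenhouse spray on pot-grown broadleaf weeds at the 2-leaf stage. Formulation concentrates were diluted with water. Soil was clay, pH 6.5, 1.6% organic matter, 37.3% clay particles, CEC 12.1 mol/kg. The rate was total active ingredient divided by pot surface area. Untreated seedlings and DMF-treated seedlings served as controls.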

Digitaria sanguinalis = assay: Herbicidal activity against Digitaria sanguinalis (hairy crabgrass) assessed as growth inhibition at 150 g ai/ha using post-emergence protocol under greenhouse conditions measured 15 days after compound treatment; format: functional; conditions: 360 h, read-out: GI
In short: (§2)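 Grass weeds were grown in pots in the greenhouse and sprayed post-emergence at the 1-leaf stage. The spray was formulation concentrate diluted in water. Soil was clay, pH 6.5, 1.6% organic matter, 37.3% clay particles, CEC 12.1 mol/kg. The g.ai/ha rate was active ingredient over pot surface area. Controls were untreated and DMF-treated seedlings.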

Setaria viridis = assay: Herbicidal activity against Setaria viridis assessed as growth inhibition at 150 g ai/ha using post-emergence protocol under greenhouse conditions measured 15 days after compound treatment; format: functional; conditions: 360 h, read-out: GI; in short: as §2
Brassica juncea = assay: Herbicidal activity against Brassica juncea assessed as growth inhibition at 150 g ai/ha using post-emergence protocol under greenhouse conditions measured 15 days after compound treatment; format: functional; conditions: 360 h, read-out: GI; in short: as §1
Eclipta prostrata = assay: Herbicidal activity against Eclipta prostrata assessed as growth inhibition at 150 g ai/ha using post-emergence protocol under greenhouse conditions measured 15 days after compound treatment; format: functional; conditions: 360 h, read-out: GI; in short: as §1
Echinochloa crus-galli = assay: Herbicidal activity against Echinochloa crus-galli (barnyard grass) assessed as growth inhibition at 150 g ai/ha using post-emergence protocol under greenhouse conditions measured 15 days after compound treatment; format: functional; conditions: 360 h, read-out: GI; in short: as §2
Chenopodium album = assay: Herbicidal activity against Chenopodium album assessed as growth inhibition at 150 g ai/ha using post-emergence protocol under greenhouse conditions measured 15 days after compound treatment; format: functional; conditions: 360 h, read-out: GI; in short: as §1
[1] = target: T1, Protoporphyrinogen oxidase (Homo sapiens, UniProt P50336); assay: Inhibition of Homo sapiens (human) protoporphyrinogen oxidase
T1 sequence (P50336 whole entry): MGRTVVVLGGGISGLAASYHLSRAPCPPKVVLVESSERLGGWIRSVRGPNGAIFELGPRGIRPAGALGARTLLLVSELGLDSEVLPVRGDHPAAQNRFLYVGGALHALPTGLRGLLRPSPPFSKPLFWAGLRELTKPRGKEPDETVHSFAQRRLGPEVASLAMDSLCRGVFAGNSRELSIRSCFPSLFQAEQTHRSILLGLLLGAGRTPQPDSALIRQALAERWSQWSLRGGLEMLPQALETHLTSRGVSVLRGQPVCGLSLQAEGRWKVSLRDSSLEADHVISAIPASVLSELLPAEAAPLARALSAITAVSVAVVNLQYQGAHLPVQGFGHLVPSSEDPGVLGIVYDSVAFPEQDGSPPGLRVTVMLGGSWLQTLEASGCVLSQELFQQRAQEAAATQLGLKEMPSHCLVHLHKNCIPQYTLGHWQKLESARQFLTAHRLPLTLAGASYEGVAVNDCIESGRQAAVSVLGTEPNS

Row | Compound | inhibition of growth at 150 g/ha (Amaranthus retroflexus) | inhibition of growth at 150 g/ha (Digitaria sanguinalis) | inhibition of growth at 150 g/ha (Setaria viridis) | inhibition of growth at 150 g/ha (Brassica juncea) | inhibition of growth at 150 g/ha (Eclipta prostrata) | inhibition of growth at 150 g/ha (Echinochloa crus-galli) | inhibition of growth at 150 g/ha (Chenopodium album) | Ki ([1]; read-out: Ki) | Ki ([1]; read-out: pKi (converted))
1 | CCOc1cc(N2CC3=C(CCCC3)C2=O)c(Cl)cc1Cl | 50% | < 50% | < 50% | < 50% | 50% | < 50% | 50% | 0.67 µM | –
2 | CCOc1cc(N2CC3=C(CCCC3)C2=O)c(F)cc1Cl | > 80% | > 80% | > 80% | 50% | 50% | > 80% | 100% | 0.2 µM | –
3 | CCCOc1cc(N2CC3=C(CCCC3)C2=O)c(Cl)cc1Cl | > 80% | < 50% | < 50% | < 50% | < 50% | < 50% | < 50% | 0.3 µM | –
4 | CCCOc1cc(N2CC3=C(CCCC3)C2=O)c(F)cc1Cl | > 80% | > 80% | > 80% | > 80% | 100% | > 80% | 100% | 0.095 µM | –
5 | C=CCOc1cc(N2CC3=C(CCCC3)C2=O)c(F)cc1Cl | 100% | > 80% | > 80% | > 80% | 100% | > 80% | 100% | 0.12 µM | –
6 | O=C1C2=C(CCCC2)C(O)N1c1cc(O)c(Br)cc1F (stereo not drawn) | 50% | 50% | < 50% | < 50% | 50% | < 50% | 50% | 19.3 µM | –
7 | O=C1C2=C(CCCC2)C(O)N1c1cc(OCc2cccc(F)c2)c(Cl)cc1F (stereo not drawn) | > 80% | 50% | < 50% | 50% | 50% | < 50% | 50% | 0.78 µM | –
8 | O=C1C2=C(CCCC2)C(O)N1c1cc(OCc2cccc(Cl)c2)c(Cl)cc1F (stereo not drawn) | 50% | < 50% | < 50% | 50% | 50% | < 50% | 50% | 0.53 µM | –
9 | C=CCOc1cc(N2C(=O)C3=C(CCCC3)C2O)c(Cl)cc1Cl (stereo not drawn) | 50% | < 50% | < 50% | 50% | 50% | < 50% | 50% | 7.45 µM | –
10 | C=CCOc1cc(N2C(=O)C3=C(CCCC3)C2O)c(F)cc1Cl (stereo not drawn) | > 80% | < 50% | < 50% | 50% | 50% | < 50% | > 80% | 1.03 µM | –
11 | CCOc1cc(Cl)c([N+](=O)[O-])cc1N1C(=O)C2=C(CCCC2)C1O (stereo not drawn) | > 80% | < 50% | < 50% | < 50% | 50% | < 50% | 50% | 359 µM | –
12 | C=CCOC1C2=C(CCCC2)C(=O)N1c1cc(O)c(Br)cc1F (stereo not drawn) | 50% | 50% | < 50% | < 50% | 50% | 50% | 50% | 41.4 µM | –
13 | COC1C2=C(CCCC2)C(=O)N1c1cc(OCc2cccc(Cl)c2)c(Cl)cc1F (stereo not drawn) | 50% | < 50% | < 50% | 50% | 50% | 50% | 50% | 1.03 µM | –
14 | COc1cc(N2C(=O)C3=C(CCCC3)C2OC)c(F)cc1Cl (stereo not drawn) | > 80% | 50% | 50% | 50% | 50% | 50% | > 80% | 4.49 µM | –
15 | C=CCOC1C2=C(CCCC2)C(=O)N1c1cc(OCc2cccc(Cl)c2)c(Cl)cc1F (stereo not drawn) | > 80% | 50% | < 50% | < 50% | 50% | < 50% | < 50% | 66.6 µM | –
16 | C=CCOc1cc(N2C(=O)C3=C(CCCC3)C2OCC=C)c(F)cc1Cl (stereo not drawn) | 100% | > 80% | > 80% | 100% | > 80% | 50% | > 80% | 33.1 µM | –
17 | C=CCOC1C2=C(CCCC2)C(=O)N1c1cc(OCC)c(Cl)cc1F (stereo not drawn) | 100% | 50% | 50% | 50% | 100% | 50% | 100% | 7.02 µM | –
18 | CCOC(=O)COc1cc(N2C(=O)C3CCCCC3C2O)c(F)cc1Cl (stereo not drawn) | < 50% | < 50% | < 50% | < 50% | < 50% | < 50% | < 50% | 124 µM | –
19 | CCOC(=O)C(C)Oc1cc(N2C(=O)C3CCCCC3C2O)c(F)cc1Cl (stereo not drawn) | < 50% | < 50% | < 50% | < 50% | < 50% | < 50% | < 50% | 48.1 µM | –
20 | C#CCOc1cc(N2C(=O)C3CCCCC3C2O)c(F)cc1Cl (stereo not drawn) | < 50% | < 50% | < 50% | < 50% | < 50% | < 50% | < 50% | 63.6 µM | –
21 | C=CCOc1cc(N2C(=O)C3CCCCC3C2O)c(F)cc1Cl (stereo not drawn) | < 50% | < 50% | < 50% | < 50% | < 50% | < 50% | < 50% | 44.8 µM | 45.7 µM
22 | CC(C)Oc1cc(N2CC3=C(CCCC3)C2=O)c(F)cc1Cl | 100% | < 50% | 50% | > 80% | > 80% | < 50% | > 80% | 0.69 µM | –
23 | Nc1cc(N2CC3=C(CCCC3)C2=O)ccc1Cl | < 50% | < 50% | < 50% | < 50% | < 50% | < 50% | < 50% | 27.6 µM | –
24 | O=C1NC(=O)c2cc(Cl)ccc21 [4-CHLORO-PHTHALIMIDE] | – | – | – | – | – | – | – | 87.9 µM | –
25 | Cc1nn(-c2cc(NS(C)(=O)=O)c(Cl)cc2Cl)c(=O)n1C(F)F [SULFENTRAZONE] | 100% | < 50% | > 80% | 100% | 100% | < 50% | 100% | – | –
